Measured values gathered from unrelated publications.
Lines come from different studies, so protocols differ.
BRAF: Serine/threonine-protein kinase B-raf (BRAF, Homo sapiens, UniProt P15056)
BRAF V600E: Serine/threonine-protein kinase B-raf (BRAF, Homo sapiens, UniProt P15056, V600E)

Cc1cnc(Nc2ccc(C(=O)N3CCC(N4CCCC4)CC3)cc2)nc1-c1cc2ccccc2s1 gave a remaining binding of 46% (BRAF; binding, competition with immobilised ligand; 1 µM).
For CC(C)(C)c1ccc(-c2nc(CBr)nn2-c2cccc(O)c2)cc1, the remaining binding was 77% (BRAF; cell-free assay, competition with immobilised ligand; 10 µM).
For O=C(NCCCN1CCOCC1)c1ccc(Nc2nccc(-c3cc4ccccc4s3)n2)cc1, the remaining binding was 77% (BRAF; binding, competition with immobilised ligand; 1 µM).
CN(C)c1nccc(-c2cnn3ncccc23)n1 has a remaining binding of 74% (BRAF; binding; 1 µM).
O=C(Nc1c[nH]nc1C(=O)NC1CCNCC1)c1cc(F)cc(F)c1 has a remaining binding of 100% (BRAF; binding, competition with immobilised ligand; 1 µM).
CN(c1nccc(-c2cnn3ncccc23)n1)C1CC1 gave a remaining binding of 100% (BRAF V600E; binding; 1 µM).
With C=CC(=O)N1CCC(C(=O)NCC(=O)N2CCN(c3nc(-c4cnc(N)nc4C(F)F)nc(N4CCOCC4)n3)CC2)CC1 the remaining binding was 92% (BRAF; binding, competition with immobilised ligand; 1 µM).
For Nc1ncc2c(n1)-c1c([nH]c3ccc(C#CC4CC4)cc13)CCCC2, the remaining binding was 100% (BRAF; binding, competition with immobilised ligand; 1 µM).
For O=C(c1ccc(Nc2ncc(Cl)c(-c3cc4ccccc4s3)n2)cc1)N1CCC(N2CCCC2)CC1, the remaining binding was 64% (BRAF; binding, competition with immobilised ligand; 1 µM).
C[C@@H]1CN(c2ccc3ncc(-c4ccc5[nH]nc(C6CC6)c5c4)n3n2)C[C@H](C)O1 gave a remaining binding of 100% (BRAF; binding, competition with immobilised ligand; 0.5 µM).
COc1ncc2cc3ccccc3nc2c1C#N gave a remaining binding of 100% (BRAF; cell-free assay, competition with immobilised ligand; 5 µM).
COc1cnc(Nc2cccc(S(N)(=O)=O)c2)nc1N1CCN(c2ccccc2)CC1 gave a remaining binding of 82% (BRAF V600E; binding, competition with immobilised ligand; 1 µM).
CS(=O)(=O)N1CCCC(NC(=O)[C@H](CCC2CCCCC2)NC(=O)c2ccc(CNc3ncnc4c3nnn4-c3ccccc3)cc2)C1 (stereo partly shown) has a remaining binding of 81% (BRAF; cell-free assay, competition with immobilised ligand; 0.1 µM).
CN(CCCC(F)(F)F)c1nccc(-c2cnn3ncccc23)n1 has a remaining binding of 100% (BRAF; binding; 1 µM).
With N#Cc1ccccc1CSc1nnc2c(n1)[nH]c1ccccc12 the remaining binding was 100% (BRAF V600E; binding, competition with immobilised ligand; 10 µM).
For CN1CCN(c2ccc(Nc3nccc(-c4cccc([N+](=O)[O-])c4)n3)cc2C(F)(F)F)CC1, the remaining binding was 3.8% (BRAF V600E; binding; 10 µM).
For C[C@@H](c1ccc(-n2cnc3c(N)ncnc32)cc1)N1CCc2nn(C)c(Cc3ccccc3)c2C1=O, the remaining binding was 100% (BRAF; binding, competition with immobilised ligand; 0.1 µM).
O=C(NCC1CCOCC1)c1n[nH]cc1NC(=O)c1c(F)cccc1F gave a remaining binding of 100% (BRAF V600E; binding, competition with immobilised ligand; 1 µM).
COc1cnc(Nc2cccc(S(N)(=O)=O)c2)nc1N1CCN(c2ccccc2)C(=O)C1 has a remaining binding of 84% (BRAF V600E; binding, competition with immobilised ligand; 1 µM).
c1cnn2ncc(-c3ccnc(N4CCC45COC5)n3)c2c1 has a remaining binding of 56% (BRAF; binding; 1 µM).
CCN1CCN(Cc2ccc(C(=O)Nc3ccc(C)c(Oc4ccc5c(c4)CC(=O)N5)c3)cc2C(F)(F)F)CC1 has a remaining binding of 28% (BRAF V600E; binding, competition with immobilised ligand; 1 µM).
C[C@H]1CCN(c2nccc(-c3cnn4ncccc34)n2)C1 has a remaining binding of 93% (BRAF V600E; binding; 1 µM).
With O=C(NCCCN1CCOCC1)c1ccc(Nc2ncc(Cl)c(-c3ccc(Cl)s3)n2)cc1 the remaining binding was 92% (BRAF V600E; binding, competition with immobilised ligand; 1 µM).
Cc1nccc(COC(=O)N2C[C@@H]3[C@@H](CNC(=O)c4ccc5[nH]nnc5c4)[C@@H]3C2)n1 has a remaining binding of 100% (BRAF V600E; cell-free assay, competition with immobilised ligand; 1 µM).
With c1cncc(-c2cccc(Nc3nccc(NC4CCCCC4)n3)c2)c1 the remaining binding was 52% (BRAF V600E; binding, competition with immobilised ligand; 10 µM).
Cc1nc(Cc2cccc(C(F)(F)F)c2)sc1-c1ccc(C(N)=O)nc1 gave a remaining binding of 100% (BRAF V600E; cell-free assay, competition with immobilised ligand; 1 µM).
CC1CCCN1c1nccc(-c2cnn3ncccc23)n1 (stereo not shown) gave a remaining binding of 100% (BRAF V600E; binding; 1 µM).
The remaining binding of CNCc1ccccc1-c1csc([C@H](C)Nc2nc(C)nc3cc(OC)c(OC)cc23)c1 is reported as 97% (BRAF; cell-free assay, competition with immobilised ligand; 1 µM).
With N[C@H]1CCN(c2nccc(-c3cnn4ncccc34)n2)C1 the remaining binding was 84% (BRAF; binding; 1 µM).
For C[C@@H]1CN(c2cc(-c3n[nH]c4ccc(OC5(C)CC5)cc34)ncn2)C[C@H](C)O1, the remaining binding was 89% (BRAF V600E; cell-free assay, competition with immobilised ligand; 0.1 µM).
F[C@@H]1CCN(c2nccc(-c3cnn4ncccc34)n2)C1 gave a remaining binding of 100% (BRAF V600E; binding; 1 µM).
The remaining binding of NS(=O)(=O)c1cc(NC(=O)Cc2ccccc2)ccc1Oc1cccc(Cl)c1 is reported as 96% (BRAF; cell-free assay, competition with immobilised ligand; 1 µM).
With O=C(c1ccc(Nc2ncc(Cl)c(-c3ccc(Cl)s3)n2)cc1)N1CCC(N2CCCC2)CC1 the remaining binding was 37% (BRAF V600E; binding, competition with immobilised ligand; 1 µM).
For COc1cc(-c2cn(C3CCc4ccccc4N(CC(F)(F)F)C3=O)nn2)ccc1-n1ccc(C)n1 (stereo not shown), the remaining binding was 100% (BRAF; cell-free assay, competition with immobilised ligand; 1 µM).
CNC(=O)[C@@H]1CC[C@@H](n2c(-c3ccc4cnccc4c3)nc3ccc(C(=O)NCc4cccc(C(N)=O)c4)cc32)C1 gave a remaining binding of 100% (BRAF V600E; binding, competition with immobilised ligand; 1 µM).
O=C(c1ccc(Nc2nccc(-c3cc4ccccc4s3)n2)cc1)N1CCC(N2CCCC2)CC1 gave a remaining binding of 21% (BRAF V600E; binding, competition with immobilised ligand; 1 µM).
CN(C)C(=O)Cn1cc(-c2nc(C3(c4ccc(-c5cnc(N)nc5)cc4)CC3)no2)cn1 has a remaining binding of 88% (BRAF; cell-free assay, competition with immobilised ligand; 1 µM).
